Results collected from several papers.
Effect on: cell growth or viability

SMILES | cell line | assay | setting | endpoint | result
Cc1cc(Nc2ncc(Cl)c(Nc3ccccc3S(=O)(=O)C(C)C)n2)c(OC(C)C)cc1C1CCNCC1 | NCI-H2228 | MTT | 1 µg/mL, 72 h | inhibition | 80%
COc1cccc(Oc2ccccc2NC(=O)CNC(=O)c2cccc3ccccc23)c1 | RXF 393 | SRB | 48 h | GI50 | 0.166 µM
Cc1cccc2cc(CNCC3(N4CCCC4)COC3)cnc12 | A 172 |  | 30 µM, 48 h | viability | 92.6%
Cc1ccc(C(CS(=O)(=O)c2ccccc2)=NNC2=NC(=O)C(=NNc3ccccc3)S2)cc1 | SK-MEL-23 | MTT | 1.6 µM, 48 h | viability | 42.9%
COc1ccc(-c2ccc(-c3ccc(C(=N)N)nc3)s2)cc1 | RXF 393 |  |  | GI50 | 1.77 µM
C[C@@H](Oc1cc(-c2cnn(C3CCNCC3)c2)cnc1N)c1c(Cl)ccc(F)c1Cl | NCI-H2228 | MTT | 0.2 µg/mL, 72 h | inhibition | 64.4%
Fc1ccc2c(CNCC3(N4CCC(F)C4)COC3)c[nH]c2c1 (stereo not drawn) | A 172 |  | 30 µM, 48 h | viability | 80.6%
CC(C)(C)c1nc(-c2cccc(NS(=O)(=O)c3c(F)cccc3F)c2F)c(-c2ccnc(N)n2)s1 | SK-MEL-23 | MTT | 100 µM, 48 h | viability | 34.4%
COc1cc(Nc2nccc(-c3cnn4nc(OC)ccc34)n2)cc(C(F)(F)F)c1 | HT-1080 | ATP luminescence |  | IC50 | 0.18 µM
COc1cc(-c2ccc(-c3ccc(C(=N)N)nc3)s2)cc(OC)c1OC | RXF 393 |  |  | GI50 | 2.19 µM
CN(C)CCCOc1cc(NC(=O)c2cccc(C(=O)Nc3cc(OCCCN(C)C)c4ccccc4n3)n2)nc2ccccc12 | HT-1080 | ATP luminescence | 72 h | IC50 | 2.6 µM
Cc1ccc(C(CS(=O)(=O)c2ccccc2)=NN=C2N=C(c3ccc(Br)cc3)CS2)cc1 | SK-MEL-23 | MTT | 100 µM, 48 h | viability | 45.7%
Fc1ccc2[nH]cc(CNCC3(N4CCC(F)C4)COC3)c2c1 (stereo not drawn) | A 172 |  | 30 µM, 48 h | viability | 80.6%
Cc1ccc(C(CS(=O)(=O)c2ccccc2)=NNc2nc(C)c(N=Nc3cccc(C)c3)s2)cc1 | SK-MEL-23 | MTT | 0.4 µM, 48 h | viability | 65.4%
Clc1ccccc1-c1ccc(CNCC2(N3CCCC3)COC2)o1 | A 172 |  | 30 µM, 48 h | viability | 70.6%
NCCOc1cc(NC(=O)c2cc(OCc3c[nH]nn3)cc(C(=O)Nc3cc(OCCN)c4ccccc4n3)n2)nc2ccccc12 | HT-1080 | ATP luminescence | 72 h | IC50 | 13.5 µM
NC(=S)NN=C(CS(=O)(=O)c1ccccc1)c1ccc(F)cc1 | SK-MEL-23 | MTT | 6.3 µM, 48 h | viability | 53.8%
FC1CCN(C2(CNCc3ccc(-c4ccccc4)o3)COC2)C1 (stereo not drawn) | A 172 |  | 30 µM, 48 h | viability | 97.6%
